# Experimental data taken from ChEMBL document CHEMBL2086353, “Design, synthesis and structure-activity relationship of novel inhibitors against H5N1 hemagglutinin-mediated membrane fusion” (Eur J Med Chem, 2012).
# Calls of active or inactive are those of the source. The rule behind the calls is not given here.
# System: MDCK
# Assay: Inhibition of Vesicular stomatitis virus G hemagglutininin-mediated membrane fusion assessed as inhibition of […] infection of MDCK cells by luciferase reporter gene assay
# Type: cell-based
# In short: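 Specificity control: VSV-G-pseudotyped luciferase-reporter particles replace the H5N1 pseudovirus. Compound preincubated with particles (1 ng p24/well) for 30 min at 37 °C, then added to MDCK cells (DMEM, 10% FCS) for 48 h. Lysate luciferase read on a luminometer.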
row,SMILES,inhibition
1,O=C(NCCN1CCCC1)c1cc(F)cc(C(F)(F)F)c1,inactive
2,O=C(NCc1ccncc1)c1cc(F)cc(C(F)(F)F)c1,inactive
3,O=C(NCCc1cccs1)c1cc(F)cc(C(F)(F)F)c1,inactive

# System: Influenza A virus
# Assay: Antiviral activity against Influenza A virus (A/Thailand/Kan353/2004(H5N1)) assessed as inhibition of viral infection
# Type: functional, organism-based
row,SMILES,IC50
1,O=C(NCCN1CCCCC1)c1cc(F)cc(C(F)(F)F)c1,27 µM

# System: not listed separately
# Assay: Inhibition of Influenza A virus (A/Anhui/1/2005(H5N1)) hemagglutininin-mediated membrane fusion assessed as inhibition of H5N1 pesudovirus infection of MDCK cells using A/Anhui/1/2005(H5N1) hemagglutinin plasmid and NA plasmid from N1 subtype strain A/Thailand/Kan353/ 2004 infected in 293T cells by luciferase reporter gene assay
# Type: cell-based
# In short: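 MDCK target cells grown in DMEM with glutamine and 10% FCS. Compound at indicated concentrations preincubated with H5N1 HA/NA-pseudotyped luciferase-reporter particles (1 ng p24/well) for 30 min at 37 °C. Mixture then added to cells for 48 h. Cells PBS-washed and lysed, and luciferase activity read on a luminometer.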
row,SMILES,IC50
1,CN1CCN(CCCNC(=O)c2cc(F)cc(C(F)(F)F)c2)CC1,84.3 µM
2,O=C(NCCN1CCCCC1)c1cncc(Br)c1,5.13 µM
3,O=C(NCCc1cccs1)c1cc(C(F)(F)F)cc(C(F)(F)F)c1,2.44 µM
4,O=C(OCCN1CCCCC1)c1cc(F)cc(C(F)(F)F)c1,61.2 µM
5,O=C(NC1CCCCC1)c1cccc(C(F)(F)F)c1,7.8 µM
6,CN1CCN(CCCNC(=O)c2cc(C(F)(F)F)cc(C(F)(F)F)c2)CC1,66.6 µM
7,O=C(NCCc1ccccc1)c1cc(F)cc(C(F)(F)F)c1,0.33 µM
8,O=C(NCCc1cccs1)c1cccc(C(F)(F)F)c1,4.33 µM
9,O=C(NCc1cccnc1)c1cc(C(F)(F)F)cc(C(F)(F)F)c1,2.46 µM
10,O=C(NCCN1CCCC1)c1cc(C(F)(F)F)cc(C(F)(F)F)c1,1.71 µM
11,O=C(NCCc1cccs1)c1cncc(Cl)c1,9.2 µM
12,O=C(NCCN1CCCC1)c1cc(F)cc(C(F)(F)F)c1,0.38 µM
13,O=C(NCCN1CCCC1)c1cc(O)c(O)cc1O,41.5 µM
14,O=C(NCCN1CCCCC1)c1cc(F)cc(C(F)(F)F)c1,0.37 µM
15,O=C(NCCN1CCCCC1)c1cc(C(F)(F)F)cc(C(F)(F)F)c1,2.51 µM
16,O=C(NCc1ccncc1)c1cc(F)cc(C(F)(F)F)c1,0.56 µM
17,O=C(NCCOC(=O)c1cc(F)cc(C(F)(F)F)c1)c1cc(F)cc(C(F)(F)F)c1,60 µM
18,O=C(NCCc1cccs1)c1cncc(Br)c1,7.61 µM
19,O=C(NCCN1CCOCC1)c1cc(C(F)(F)F)cc(C(F)(F)F)c1,9.89 µM
20,O=C(NCCN1CCOCC1)c1cc(F)cc(C(F)(F)F)c1,1.22 µM
21,O=C(NCCc1cccs1)c1cc(F)cc(C(F)(F)F)c1,0.22 µM
22,O=C(NCCc1ccccc1)c1cc(C(F)(F)F)cc(C(F)(F)F)c1,2.47 µM
23,CC(NC(=O)c1cc(C(F)(F)F)cc(C(F)(F)F)c1)c1ccc2ccccc2c1 (stereo unspecified),40.8 µM
24,O=S(=O)(NCCN1CCCCC1)c1cccc(C(F)(F)F)c1,54.9 µM
25,O=C(NCCc1ccccc1)c1cccc(C(F)(F)F)c1,80 µM
26,CC(NC(=O)c1cc(F)cc(C(F)(F)F)c1)c1ccc2ccccc2c1 (stereo unspecified),49 µM
27,O=C(NCCN1CCCCC1)c1cncc(Cl)c1,6.25 µM
